≈ marks a conversion by molar mass, not a printed value.
Key:
Adenosine receptor A2b = biological target: T1, Adenosine receptor A2b (Homo sapiens, UniProt P29275); assay: Displacement of [3H]DPCPX from human cloned adenosine A2B receptor expressed in HEK293 cells; type: cell-based
T1 sequence (P29275 whole entry): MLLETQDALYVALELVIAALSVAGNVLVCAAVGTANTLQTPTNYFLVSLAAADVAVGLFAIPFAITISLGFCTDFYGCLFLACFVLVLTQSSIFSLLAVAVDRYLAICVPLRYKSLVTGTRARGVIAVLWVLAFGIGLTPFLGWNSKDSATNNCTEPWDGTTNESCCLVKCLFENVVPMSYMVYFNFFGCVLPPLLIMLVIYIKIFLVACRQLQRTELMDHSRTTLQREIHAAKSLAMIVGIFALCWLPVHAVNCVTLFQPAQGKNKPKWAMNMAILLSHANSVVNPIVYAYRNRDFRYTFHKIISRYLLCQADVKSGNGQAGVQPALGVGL

Adenosine receptor A2a [1] = biological target: T2, Adenosine receptor A2a (Homo sapiens, UniProt P29274); assay: Displacement of [3H]ZM241385 from human cloned adenosine A2A receptor expressed in human HeLa cells; type: cell-based
T2 sequence (P29274 whole entry): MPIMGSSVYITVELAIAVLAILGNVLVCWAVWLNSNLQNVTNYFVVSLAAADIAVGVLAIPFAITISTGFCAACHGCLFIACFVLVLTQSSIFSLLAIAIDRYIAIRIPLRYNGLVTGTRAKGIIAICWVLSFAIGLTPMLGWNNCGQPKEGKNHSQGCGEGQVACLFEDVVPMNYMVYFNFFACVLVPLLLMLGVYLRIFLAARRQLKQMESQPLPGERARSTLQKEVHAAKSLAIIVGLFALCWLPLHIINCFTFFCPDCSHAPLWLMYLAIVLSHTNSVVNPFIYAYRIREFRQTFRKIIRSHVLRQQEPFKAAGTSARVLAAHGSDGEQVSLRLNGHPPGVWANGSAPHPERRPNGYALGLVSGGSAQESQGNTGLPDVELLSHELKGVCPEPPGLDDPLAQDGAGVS

HeLa = assay: Selectivity index, ratio of Ki for human cloned adenosine A2A receptor expressed in human HeLa cells to Ki for human cloned adenosine A2B receptor expressed in HEK293 cells; type: cell-based
Method in brief: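 SI is the ratio of Ki values. […] A1 in CHO cells: [3H]DPCPX 2 nM. A2A in HeLa cells: [3H]ZM241385 3 nM. A2B in HEK-293 cells: [3H]DPCPX 25 nM. A3 in HeLa cells: [3H]NECA 30 nM. Filtration and scintillation counting.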

Adenosine receptor A1 = biological target: T3, Adenosine receptor A1 (Homo sapiens, UniProt P30542); assay: Displacement of [3H]DPCPX from human cloned adenosine A1 receptor expressed in CHO cells; type: cell-based
T3 sequence (P30542 whole entry): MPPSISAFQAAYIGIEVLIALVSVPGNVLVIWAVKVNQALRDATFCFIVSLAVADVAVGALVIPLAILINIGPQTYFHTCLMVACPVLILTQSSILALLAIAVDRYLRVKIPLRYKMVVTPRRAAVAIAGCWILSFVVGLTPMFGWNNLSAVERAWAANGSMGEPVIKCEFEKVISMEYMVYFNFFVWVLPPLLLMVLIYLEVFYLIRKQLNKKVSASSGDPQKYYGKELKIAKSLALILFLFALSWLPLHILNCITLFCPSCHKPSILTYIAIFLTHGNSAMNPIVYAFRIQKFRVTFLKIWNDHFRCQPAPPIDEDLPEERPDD

Adenosine receptor A3 [2] = biological target: T4, Adenosine receptor A3 (Homo sapiens, UniProt P0DMS8); assay: Displacement of [3H]NECA from human cloned adenosine A3 receptor expressed in human HeLa cells; type: cell-based
T4 sequence (P0DMS8 whole entry): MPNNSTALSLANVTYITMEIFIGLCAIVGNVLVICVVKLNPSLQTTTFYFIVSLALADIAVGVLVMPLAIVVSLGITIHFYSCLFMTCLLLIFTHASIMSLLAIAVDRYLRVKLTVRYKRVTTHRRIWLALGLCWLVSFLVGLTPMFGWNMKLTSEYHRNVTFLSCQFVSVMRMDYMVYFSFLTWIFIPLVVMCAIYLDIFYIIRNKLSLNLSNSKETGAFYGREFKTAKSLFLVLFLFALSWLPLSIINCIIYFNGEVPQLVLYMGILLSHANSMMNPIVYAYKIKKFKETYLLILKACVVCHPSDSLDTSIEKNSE

Adenosine receptor A2a [3] = biological target: T2, Adenosine receptor A2a; assay: Displacement of [3H]ZM241385 from human cloned adenosine A2A receptor expressed in human HeLa cells at 1 uM; type: cell-based
Method in brief: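 HeLa membranes (10 µg) in 50 mM Tris–HCl, 1 mM EDTA, 10 mM MgCl2, 2 U/mL adenosine deaminase, pH 7.4; 3 nM [3H]ZM241385, 25 °C; NECA for nonspecific binding; filtration with 4× ice-cold washes, scintillation counting; percent radioligand displacement at 1 µM.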

Adenosine receptor A3 [4] = biological target: T4, Adenosine receptor A3; assay: Displacement of [3H]NECA from human cloned adenosine A3 receptor expressed in human HeLa cells at 1 uM; type: cell-based
[5] = Methanol-water partition coefficient, log K by RP-HPLC; type: physicochemical
Method in brief: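 Reverse-phase HPLC with water–methanol 40/60 (v/v) mobile phase at 1.0 ml/min; dead time from KI in methanol; retention times in minutes; log k from capacity factor taken as lipophilicity index.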

[6] = Solubility in 50 mM Tris/HCl buffer at pH 7.4 by turbidimetric method; type: physicochemical
Method in brief: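 DMSO stock added stepwise (about 14 additions) to 50 mM Tris/HCl pH 7.4 at room temperature, final DMSO below 5%; precipitation detected as UV absorbance rise at 600–800 nm; solubility limit from bilinear fit of absorbance versus DMSO.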

Work on CCCn1c(=O)c2c(cc(-c3ccc(N)cc3)n2O)n(CCC)c1=O yielded a Ki (Adenosine receptor A2b) of 0.155 µM, a Ki (Adenosine receptor A2a [1]) of 0.24 µM and a Ratio Ki (HeLa) of 1.5.
Compound CCCn1c(=O)c2[nH]c(-c3ccc(C(=O)O)cc3)c(O)c2n(CCC)c1=O has a Ki (Adenosine receptor A2b) of 0.338 µM, a Ki (Adenosine receptor A2a [1]) of 0.933 µM and a Ratio Ki (HeLa) of 2.8.
CCCn1c(=O)c2[nH]c(-c3ccccc3)cc2n(CCC)c1=O gave a Ki (Adenosine receptor A2b) of 0.229 µM, a Ki (Adenosine receptor A2a [1]) of 0.646 µM and a Ratio Ki (HeLa) of 2.8. It also gave a Ki (Adenosine receptor A1) of 0.034 µM and a Ki (Adenosine receptor A3 [2]) of 0.096 µM.
For Cn1c(=O)c2[nH]c(-c3ccccc3)cc2n(C)c1=O, the Ki (Adenosine receptor A2b) was 0.182 µM, the Ki (Adenosine receptor A2a [1]) was 0.479 µM and the Ratio Ki (HeLa) was 2.6.
Cc1ccc(-c2cc3c([nH]2)c(=O)n(C)c(=O)n3C)cc1 showed a Ki (Adenosine receptor A2b) of 0.457 µM, a Ki (Adenosine receptor A2a [1]) of 0.126 µM and a Ratio Ki (HeLa) of 0.28.
CCCn1c(=O)c2c(cc(-c3ccccc3)n2O)n(CCC)c1=O showed a Ki (Adenosine receptor A2b) of 0.676 µM, an inhibition (Adenosine receptor A2a [3]) of 32% and a Ki (Adenosine receptor A1) of 0.025 µM. For the same compound, the inhibition (Adenosine receptor A3 [4]) was 30%.
In the case of Cn1c(=O)c2[nH]c(-c3ccc(S(C)(=O)=O)cc3)c(O)c2n(C)c1=O, the Ki (Adenosine receptor A2b) is reported as 0.068 µM, the Ki (Adenosine receptor A2a [1]) is reported as 0.692 µM and the Ratio Ki (HeLa) is reported as 10.2.
In the case of CCCn1c(=O)c2[nH]c(-c3ccc(S(C)(=O)=O)cc3)c(O)c2n(C)c1=O, the Ki (Adenosine receptor A2b) is reported as 0.064 µM, the Ki (Adenosine receptor A2a [1]) is reported as 0.468 µM and the Ratio Ki (HeLa) is reported as 7.3. It also gave a Ki (Adenosine receptor A1) of 0.24 µM and an inhibition (Adenosine receptor A3 [4]) of 7%.
With Cc1ccc(-c2cc3c(c(=O)n(C)c(=O)n3C)n2O)cc1 the Ki (Adenosine receptor A2b) was 2.24 µM and the inhibition (Adenosine receptor A2a [3]) was 8%.
In the case of CCCn1c(=O)c2[nH]c(-c3ccc(OCC(=O)N4CCN(Cc5ccccc5)CC4)cc3)cc2n(CCC)c1=O, the Ratio Ki (HeLa) is reported as 42, the Ki (Adenosine receptor A1) is reported as 0.043 µM and the inhibition (Adenosine receptor A3 [4]) is reported as 5%. For the same compound, the “log K” value [5] was 0.93 and the solubility kinetic [6] was 2 µg/mL (≈ 3.68 µM).
Work on CCCn1c(=O)c2[nH]c(-c3ccc(OC)cc3)cc2n(CCC)c1=O yielded a Ki (Adenosine receptor A2b) of 0.49 µM, a Ki (Adenosine receptor A2a [1]) of 0.199 µM and a Ratio Ki (HeLa) of 0.41. The “log K” value [5] was 0.71 and the solubility kinetic [6] was 28 µg/mL (≈ 82 µM).
In the case of CCCn1c(=O)c2[nH]c(-c3ccco3)c(OS(=O)(=O)O)c2n(CCC)c1=O, the Ki (Adenosine receptor A2b) is reported as 0.035 µM, the Ki (Adenosine receptor A2a [1]) is reported as 0.408 µM and the Ratio Ki (HeLa) is reported as 11.7.
With CCCn1c(=O)c2[nH]c(-c3ccc(N)cc3)cc2n(CCC)c1=O the Ki (Adenosine receptor A2b) was 0.0089 µM, the Ki (Adenosine receptor A2a [1]) was 0.162 µM and the Ratio Ki (HeLa) was 18.2. For the same compound, the “log K” value [5] was 1.21 and the solubility kinetic [6] was 6 µg/mL (≈ 18.4 µM).
In the case of Cn1c(=O)c2c(cc(-c3ccccc3)n2O)n(C)c1=O, the Ki (Adenosine receptor A2b) is reported as 1.66 µM and the inhibition (Adenosine receptor A2a [3]) is reported as 12%.
For Cn1c(=O)c2[nH]c(-c3ccccc3)c(O)c2n(C)c1=O, the Ki (Adenosine receptor A2b) was 0.288 µM, the Ki (Adenosine receptor A2a [1]) was 1.47 µM and the Ratio Ki (HeLa) was 5.1.
In the case of CCCn1c(=O)c2[nH]c(-c3ccc(O)cc3)cc2n(CCC)c1=O, the Ki (Adenosine receptor A2b) is reported as 0.044 µM, the Ki (Adenosine receptor A2a [1]) is reported as 0.048 µM and the Ratio Ki (HeLa) is reported as 1.1.

Source: ChEMBL document CHEMBL1142545, “1,3-Dialkyl-8-(hetero)aryl-9-OH-9-deazaxanthines as potent A2B adenosine receptor antagonists: design, synthesis, structure-affinity and structure-selectivity relationships” (Bioorg Med Chem, 2008)
